The results in this text go back to ChEMBL document CHEMBL3286090, “Cryptocaryol Structure-Activity Relationship Study of Cancer Cell Cytotoxicity and Ability to Stabilize PDCD4” (ACS Med Chem Lett, 2014).

A short description of assay [1]: Cytotoxicity against human H460 cells after 72 hrs by MTT assay. The class given is functional, cell-based. To be noted: NCI-H460, 72 h. A digest of the protocol:
(§1)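 Cancer cell lines exposed to compound over a concentration range; viability read by MTT; IC50 in μM derived from dose-response.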
On the technique in general: Tetrazolium assays rely on reduction of a dye to a coloured formazan, in cell work by metabolically active cells.

Assay [2] deals with HT-29. Put plainly: Cytotoxicity against human HT-29 cells after 72 hrs by MTT assay. The assay is classed as functional, cell-based. The conditions noted are these: HT-29, 72 h. The procedure, abridged:
as §1

In assay [3] the target is T1, Programmed cell death protein 4 (Homo sapiens) (UniProt Q53EL6).
T1 sequence (whole entry): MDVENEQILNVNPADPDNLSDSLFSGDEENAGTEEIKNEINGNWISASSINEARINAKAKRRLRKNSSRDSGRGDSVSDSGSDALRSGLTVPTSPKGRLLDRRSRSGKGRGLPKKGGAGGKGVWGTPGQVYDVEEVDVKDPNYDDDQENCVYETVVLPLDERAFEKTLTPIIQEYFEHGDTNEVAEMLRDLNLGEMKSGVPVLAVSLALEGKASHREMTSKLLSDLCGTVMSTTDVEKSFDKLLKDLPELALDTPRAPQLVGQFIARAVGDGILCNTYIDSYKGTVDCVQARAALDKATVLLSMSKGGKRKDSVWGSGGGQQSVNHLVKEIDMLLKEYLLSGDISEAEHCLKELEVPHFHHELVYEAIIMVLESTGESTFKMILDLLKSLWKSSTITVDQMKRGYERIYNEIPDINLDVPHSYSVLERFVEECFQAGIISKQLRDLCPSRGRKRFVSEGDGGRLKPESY
Put plainly: Inhibition of TPA-induced PDCD4 degradation in human MCF7 cells at 1 uM treated 30 mins before TPA challenge measured after 6 hrs by Western blot analysis relative to TPA treated control. The assay is classed as cell-based. The procedure, abridged:
(§2)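 MCF-7 seeded at 100,000 cells/well, grown 24 h, then given cryptocaryol analogues (1 μM) or rapamycin (10 nM). TPA (20 nM) added 30 min later. After a further 6 h, cells scraped and lysed in RIPA. Lysate run on 12% SDS-PAGE, blotted to PVDF, probed for PDCD4 and β-actin, chemiluminescence detection. Signal expressed relative to cells given TPA alone.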
In general terms: Immunoblotting shows a protein as a band on a membrane.

In assay [4] the test system is MCF7. Put plainly: Cytotoxicity against human MCF7 cells after 72 hrs by MTT assay. The assay is classed as functional, cell-based. The conditions noted are these: MCF7, 72 h. The procedure, abridged: as §1
Assay [5] has as its system HT-29. Kind of assay: Potentiation of camptothecin-induced cytotoxicity against human HT-29 cells at 1 nM to 10 uM after 72 hrs by MTT assay. The assay is classed as functional, cell-based.
Assay [6] has as its system HT-29. Kind of assay: Potentiation of digitoxin-induced cytotoxicity against human HT-29 cells at 1 uM after 72 hrs by MTT assay in absence of TPA. The assay is classed as functional, cell-based. The procedure, abridged: (§3)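 HT-29 cells pretreated for 12 h with cryptocaryol at 1 μM, with rapamycin at 10 nM as the reference stabilizer, then exposed to digitoxin over a concentration range without TPA. The read-out was the digitoxin IC50 under the combination.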

Assay [7] has as its system HT-29. Put plainly: Potentiation of camptothecin-induced cytotoxicity against human HT-29 cells at 1 uM after 72 hrs by MTT assay in absence of TPA. The assay is classed as functional, cell-based.
For assay [8], the system named is HT-29. Kind of assay: Potentiation of digitoxin-induced cytotoxicity against human HT-29 cells at 1 nM to 10 uM after 72 hrs by MTT assay. The class given is functional, cell-based.
Assay [9] deals with MCF7. Put plainly: Potentiation of digitoxin-induced cytotoxicity against human MCF7 cells at 1 nM to 10 uM after 72 hrs by MTT assay. The class given is functional.
For assay [10], the system named is HT-29. Kind of assay: Potentiation of camptothecin-induced cytotoxicity against human HT-29 cells at 1 uM after 72 hrs by MTT assay in presence of TPA. The class given is functional, cell-based.
The test system of assay [11] is MCF7. Put plainly: Potentiation of camptothecin-induced cytotoxicity against human MCF7 cells at 1 nM to 10 uM after 72 hrs by MTT assay. The assay is classed as functional.
Assay [12] has as its system HT-29. Kind of assay: Potentiation of camptothecin-induced cytotoxicity against human HT-29 cells after 72 hrs by MTT assay in presence of TPA. The assay is classed as functional, cell-based.
Assay [13] deals with HT-29. Kind of assay: Potentiation of digitoxin-induced cytotoxicity against human HT-29 cells after 72 hrs by MTT assay in absence of TPA. The class given is functional, cell-based. A digest of the protocol:
as §3

The target in assay [14] is T1, Programmed cell death protein 4 (Homo sapiens). Put plainly: Inhibition of TPA-induced PDCD4 degradation in human MCF7 cells at 10 nM treated 30 mins before TPA challenge measured after 6 hrs by Western blot analysis relative to TPA treated control. The assay is classed as cell-based. The procedure, abridged: as §2
Assay [15] has as its system HT-29. Kind of assay: Potentiation of camptothecin-induced cytotoxicity against human HT-29 cells after 72 hrs by MTT assay in absence of TPA. The class given is functional, cell-based.
The subject of assay [16] is HT-29. Kind of assay: Potentiation of 5-fluorouracil-induced cytotoxicity against human HT-29 cells after 72 hrs by MTT assay in absence of TPA.
The subject of assay [17] is HT-29. Put plainly: Potentiation of 5-fluorouracil-induced cytotoxicity against human HT-29 cells after 72 hrs by MTT assay in absence of TPA. The assay is classed as functional, cell-based.
For assay [18], the system named is HT-29. Put plainly: Potentiation of 5-fluorouracil-induced cytotoxicity against human HT-29 cells after 72 hrs by MTT assay in presence of TPA. The assay is classed as functional, cell-based.
In assay [19] the test system is MCF7. Put plainly: Potentiation of camptothecin-induced cytotoxicity against human MCF7 cells at 1 uM treated 30 mins before TPA challenge measured after 72 hrs by MTT assay. The class given is functional, cell-based.

The source made the active and inactive calls. The rule behind the calls is not given here.

Consider `CCCCCCCCCCCCCCC[C@@H](O)C[C@H](O)C[C@H](O)C[C@H](O)C[C@H](O)C[C@@H]1CC=CC(=O)O1`, for which the IC50 is 7.9 µM in assay [1], 4.1 µM in the assay with HT-29 [2] and 25.8 µM in the assay on MCF7 [4]. In [3], the Ratio came to 3.8.

With `CCCCCCCCCCCCCCC[C@@H](C[C@H](O)C[C@H](O)C[C@H](O)C[C@H](O)C[C@@H]1CC=CC(=O)O1)OC(C)=O`, the IC50 in assay [1] was 7.8 µM; in the assay on HT-29 [2], 4.9 µM; in the assay on MCF7 [4] it was 13.3 µM. Also, in assay [3], the Ratio amounted to 1.9.

In the case of `CCCCCCCCCCCCCCC[C@H](O)C[C@@H](O)C[C@@H](O)C[C@@H](O)C[C@@H](O)C[C@H]1CC=CC(=O)O1`, the outcome in the assay with HT-29 [5], with HT-29 [6], in the assay on HT-29 [7], with HT-29 [8] and in the assay on HT-29 [10] was inactive. The IC50 in assay [1] worked out at 5.4 µM; with HT-29 [2], 4.2 µM; in the assay with MCF7 [4], 8.1 µM. Besides, the Ratio in assay [3] came to 3.6. Further, the CI in the assay on MCF7 [9] came out at 1.34; in the assay on MCF7 [11], 0.78.

As to `CCCCCCCCCCCCCCC[C@H](O)C[C@@H](O)C[C@@H](O)C[C@@H](O)C[C@@H](O)CCO`, the IC50 was greater than 1500 µM in assay [1], greater than 1500 µM in the assay with HT-29 [2] and greater than 500 µM in the assay on MCF7 [4]. In assay [3], the Ratio stood at 1.8.

Regarding `CCCCCCCCCCCCCCC[C@@H](C[C@@H](O)C[C@@H](O)C[C@@H](O)C[C@@H](O)CCO)OC(C)=O`, the IC50 in [1] was greater than 1000 µM; with HT-29 [2], 1280 µM; in the assay on MCF7 [4], 162 µM. The Ratio in assay [3] came to 2.8.

For `CO[C@H]1C[C@@H]2CC[C@@H](C)[C@@](O)(O2)C(=O)C(=O)N2CCCC[C@H]2C(=O)O[C@H]([C@H](C)C[C@@H]2CC[C@@H](O)[C@H](OC)C2)CC(=O)[C@H](C)/C=C(\C)[C@@H](O)[C@@H](OC)C(=O)[C@H](C)C[C@H](C)/C=C/C=C/C=C/1C`, the result in the assay on HT-29 [12], in the assay on HT-29 [13], with HT-29 [15], in the assay on HT-29 [16] and in the assay with HT-29 [17] was inactive. In addition, the Ratio in assay [14] stood at 6.6.

Regarding `CCCCCCCCCCCCCCC[C@H](C[C@H](O)C[C@H](O)C[C@H](O)C[C@H](O)C[C@@H]1CC=CC(=O)O1)OC(C)=O`, the figures for the IC50 (in assay [1]; in the assay with HT-29 [2]; in the assay on MCF7 [4]) were 4 µM, 2.4 µM and 9 µM, respectively. Moreover, the Ratio in assay [3] was 3.6.

For the molecule `CCCCCCCCCCCCCCC[C@@H](C[C@@H](O)C[C@@H](O)C[C@@H](O)C[C@@H](O)C[C@H]1CC=CC(=O)O1)OC(C)=O`, the result with HT-29 [5], in the assay on HT-29 [6], in the assay on HT-29 [18], in the assay with HT-29 [7], in the assay on HT-29 [8] and in the assay with MCF7 [19] was inactive. Moreover, the outcome in the assay with HT-29 [10] and in the assay with HT-29 [17] was inactive. For the same molecule, the IC50 worked out at 3.8 µM in assay [1], 2.9 µM with HT-29 [2] and 5.8 µM in the assay with MCF7 [4]. The Ratio in [3] worked out at 4.5. In addition, the CI is given as 1.04 in the assay with MCF7 [9] and 1.12 with MCF7 [11].

One may read the IC50 as the concentration at which inhibition is half-maximal. A high value points to lower potency.
